Changes are numbered by the printed parent chain.
Experiments:
Conditions in all cases: stereoisomer not certain
[1] = test system: T1, O4F15 S149F
T1 sequence (whole entry): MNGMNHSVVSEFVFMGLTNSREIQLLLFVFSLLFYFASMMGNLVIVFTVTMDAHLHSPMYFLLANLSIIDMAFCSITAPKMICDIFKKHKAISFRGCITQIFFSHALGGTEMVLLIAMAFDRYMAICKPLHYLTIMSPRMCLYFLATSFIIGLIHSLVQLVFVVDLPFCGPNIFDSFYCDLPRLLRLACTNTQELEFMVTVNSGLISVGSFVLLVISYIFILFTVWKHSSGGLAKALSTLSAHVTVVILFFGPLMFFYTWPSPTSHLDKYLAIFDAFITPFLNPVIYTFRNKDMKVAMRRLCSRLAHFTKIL
In short: (§1)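 Assay methods differ from source to source, frequently being transient luciferase assays in mammalian cell lines. For each receptor–molecule pair, the label responsive (active) applies when the original authors judged the measured signal statistically different from baseline, and non-responsive (inactive) applies otherwise.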

[2] = test system: T2, O4F17
T2 sequence (whole entry): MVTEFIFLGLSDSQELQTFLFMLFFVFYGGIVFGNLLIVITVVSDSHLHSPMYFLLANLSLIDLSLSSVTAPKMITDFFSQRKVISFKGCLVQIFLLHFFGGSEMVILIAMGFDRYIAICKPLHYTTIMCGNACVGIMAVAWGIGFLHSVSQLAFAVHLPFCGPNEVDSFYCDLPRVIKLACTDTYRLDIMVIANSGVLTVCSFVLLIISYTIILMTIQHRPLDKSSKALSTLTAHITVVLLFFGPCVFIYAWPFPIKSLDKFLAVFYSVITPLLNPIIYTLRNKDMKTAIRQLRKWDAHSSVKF
In short: as §1

[3] = test system: T3, O4F17; remark: listed apart in the source
T3 sequence (whole entry): T2 sequence (whole entry) with E15G, Q293R
In short: as §1

[4] = test system: T4, O4F21 F44L
T4 sequence (whole entry): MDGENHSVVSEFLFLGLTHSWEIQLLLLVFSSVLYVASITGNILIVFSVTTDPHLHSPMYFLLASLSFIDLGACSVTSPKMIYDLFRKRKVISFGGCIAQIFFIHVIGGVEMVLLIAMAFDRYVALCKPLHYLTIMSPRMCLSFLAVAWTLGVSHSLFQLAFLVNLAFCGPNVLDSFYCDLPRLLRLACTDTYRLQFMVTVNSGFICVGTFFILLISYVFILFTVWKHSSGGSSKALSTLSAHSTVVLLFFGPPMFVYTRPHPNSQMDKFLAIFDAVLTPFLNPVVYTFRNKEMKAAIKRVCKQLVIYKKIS
In short: as §1

[5] = test system: T5, O51A7 E8D
T5 sequence (whole entry): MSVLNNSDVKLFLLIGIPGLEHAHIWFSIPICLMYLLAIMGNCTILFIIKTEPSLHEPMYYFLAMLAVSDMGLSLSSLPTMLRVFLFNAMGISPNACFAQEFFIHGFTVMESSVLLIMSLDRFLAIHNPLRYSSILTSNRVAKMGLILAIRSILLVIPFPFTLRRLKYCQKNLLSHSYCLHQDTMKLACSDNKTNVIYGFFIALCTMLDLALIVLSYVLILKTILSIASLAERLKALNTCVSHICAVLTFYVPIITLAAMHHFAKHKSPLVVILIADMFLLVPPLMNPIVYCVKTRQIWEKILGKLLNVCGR
In short: as §1

[6] = test system: T6, O51B2 C120R C209S P283S
T6 sequence (whole entry): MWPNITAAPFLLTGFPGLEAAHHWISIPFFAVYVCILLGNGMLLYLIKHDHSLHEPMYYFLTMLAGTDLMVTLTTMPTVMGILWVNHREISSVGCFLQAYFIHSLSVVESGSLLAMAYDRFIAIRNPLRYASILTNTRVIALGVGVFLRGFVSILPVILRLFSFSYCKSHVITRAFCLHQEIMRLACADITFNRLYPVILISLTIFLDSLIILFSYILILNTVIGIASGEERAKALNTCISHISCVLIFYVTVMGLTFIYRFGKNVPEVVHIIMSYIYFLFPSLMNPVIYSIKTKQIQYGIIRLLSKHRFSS
In short: as §1

[7] = test system: T7, O51B4 M147T
T7 sequence (whole entry): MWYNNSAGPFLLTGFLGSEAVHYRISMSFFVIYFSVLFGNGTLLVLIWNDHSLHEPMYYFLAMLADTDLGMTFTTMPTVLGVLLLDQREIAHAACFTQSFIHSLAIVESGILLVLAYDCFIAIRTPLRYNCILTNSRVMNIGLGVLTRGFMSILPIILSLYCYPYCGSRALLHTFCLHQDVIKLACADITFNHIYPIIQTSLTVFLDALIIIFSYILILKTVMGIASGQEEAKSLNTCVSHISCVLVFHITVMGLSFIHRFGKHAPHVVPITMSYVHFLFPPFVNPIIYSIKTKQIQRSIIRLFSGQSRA
In short: as §1

[8] = test system: T8, O51B4
T8 sequence (whole entry): T7 sequence (whole entry) with V36I
In short: as §1

[9] = test system: T9, O51B5 G5S I102T P160L
T9 sequence (whole entry): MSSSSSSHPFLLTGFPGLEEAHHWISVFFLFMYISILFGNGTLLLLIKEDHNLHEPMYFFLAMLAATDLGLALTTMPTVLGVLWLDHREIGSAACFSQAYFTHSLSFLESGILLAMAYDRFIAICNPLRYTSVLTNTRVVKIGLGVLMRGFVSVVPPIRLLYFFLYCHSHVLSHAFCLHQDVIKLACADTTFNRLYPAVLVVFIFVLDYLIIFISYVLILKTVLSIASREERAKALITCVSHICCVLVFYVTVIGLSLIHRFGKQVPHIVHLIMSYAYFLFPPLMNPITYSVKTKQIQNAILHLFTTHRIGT
In short: as §1

[10] = test system: T10, O51D1 I89V
T10 sequence (whole entry): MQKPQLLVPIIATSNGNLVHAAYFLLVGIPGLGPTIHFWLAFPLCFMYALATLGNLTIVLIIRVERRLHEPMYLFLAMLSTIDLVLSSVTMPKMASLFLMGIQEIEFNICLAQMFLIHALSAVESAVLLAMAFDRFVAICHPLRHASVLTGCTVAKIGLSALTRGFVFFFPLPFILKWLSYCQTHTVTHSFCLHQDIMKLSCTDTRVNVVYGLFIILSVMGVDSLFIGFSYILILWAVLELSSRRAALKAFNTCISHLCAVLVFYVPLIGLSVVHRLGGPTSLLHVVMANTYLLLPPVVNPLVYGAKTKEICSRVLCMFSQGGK
In short: as §1

Measured: odorant receptor agonist call

Cc1cnc(C)c(C)n1
inactive: [1] | [2] | [3] | [4] | [5] | [6] | [7] | [8] | [9] | [10]

CCCC(S)CCOC(C)=O (centres undefined)
inactive: [1] | [2] | [3] | [4] | [5] | [6] | [7] | [8] | [9] | [10]

CCCCCCC=CCCC=O
inactive: [2] | [3] | [4] | [5] | [6] | [7] | [8] | [9] | [10]

CCC1OC(C)=C(O)C1=O (centres undefined)
inactive: [1] | [2] | [3] | [4] | [5] | [6] | [7] | [8] | [9] | [10]

CCC1OC(=O)C(O)=C1C (centres undefined)
inactive: [1] | [2] | [3] | [4] | [5] | [6] | [7] | [8] | [9] | [10]

CC1=C(O)C(=O)C(C)O1 (centres undefined)
inactive: [1] | [2] | [3] | [4] | [5] | [6] | [7] | [8] | [9] | [10]

CC1=C(O)C(=O)OC1C (centres undefined)
inactive: [1] | [2] | [3] | [4] | [5] | [6] | [7] | [8] | [9] | [10]

CC1=NC(C)C(C)S1 (centres undefined)
inactive: [1] | [2] | [3] | [4] | [5] | [6] | [7] | [8] | [9] | [10]

Source: the M2OR odorant receptor database
